Active and inactive are the calls of the source. No cut-off for these calls is given here.
How the values were obtained:
HeLa [1] = assay: Induction of apoptosis in human HeLa cells assessed as late apoptotic cells at 2 uM after 72 hrs by Annexin V-FITC/propidium iodide staining-based flow cytometric analysis (reference value: 3.3%); format: functional
HeLa [2] = assay: Induction of cell cycle arrest in human HeLa cells assessed as increase in cyclin B1 expression levels at 1.25 to 20 uM after 24 hrs by Western blot analysis; format: functional, cell-based
How it was run: (§1)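 HeLa cells treated with compound or DMSO for 24 h and lysed; protein quantified by BCA. Run on 8-12% SDS-PAGE and blotted to PVDF. Blocked in 5% BSA/TBST for 1.5 h, primary antibody overnight at 4 °C, secondary 2 h at room temperature. Chemiluminescent detection.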

HeLa [3] = assay: Cell cycle arrest in human HeLa cells assessed as accumulation of cells at G2/M phase at 2 uM after 12 hrs by propidium iodide staining-based flow cytometric analysis (reference value: 17.6%); format: functional
How it was run: (§2)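 HeLa cells treated with compound or DMSO, washed in PBS and fixed in 75% ethanol at -20 °C overnight. Stained with propidium iodide containing 0.1% RNase for 15 min in the dark at room temperature. DNA content read by flow cytometry to give cell-cycle phase distribution.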

[4] = Cytotoxicity against HOSEC at 10 to 50 uM by MTT assay relative to control; conditions: human
HCT-116 = assay: Antiproliferative activity against human HCT116 cells by MTT assay; format: functional, cell-based
How it was run: (§3)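 Growth inhibition rate calculated per compound. IC₅₀ derived by curve fitting.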

HeLa [5] = assay: Induction of apoptosis in human HeLa cells assessed as necrotic cells at 0.5 uM after 72 hrs by Annexin V-FITC/propidium iodide staining-based flow cytometric analysis (reference value: 0.5%); format: functional
HeLa [6] = assay: Induction of apoptosis in human HeLa cells after 72 hrs by Annexin V-FITC/propidium iodide staining-based flow cytometric analysis; format: functional, cell-based
[7] = (§4) Inhibition of pig brain tubulin polymerization measured every 1 min for 20 mins by spectrophotometric analysis; parameters: species or system Sus scrofa
Sus scrofa = species on record: Sus scrofa; assay: as §4
MDA-MB-231 [8] = assay: Antiproliferative activity against human MDA-MB-231 cells by MTT assay; format: functional, cell-based; how it was run: as §3
Mus musculus [9] = assay: Toxicity in Balb/c nude mouse xenografted with human A2780 cells assessed as body weight at 20 mg/kg, ip measured immediately after first dose (reference value: 21.74 +/- 0.63 g); format: organism-based; conditions: in vivo
HeLa [10] = assay: Induction of apoptosis in human HeLa cells assessed as necrotic cells at 2 uM after 72 hrs by Annexin V-FITC/propidium iodide staining-based flow cytometric analysis (reference value: 0.5%); format: functional
Mus musculus [11] = assay: Toxicity in Balb/c nude mouse xenografted with human A2780 cells assessed as body weight at 20 mg/kg, ip administered every other day measured at end of study (reference value: 22.35 +/- 0.74 g); format: organism-based; conditions: in vivo
HeLa [12] = assay: Induction of apoptosis in human HeLa cells assessed as viable cells at 1 uM after 72 hrs by Annexin V-FITC/propidium iodide staining-based flow cytometric analysis (reference value: 87.6%); format: functional; conditions: read-out: Activity
HeLa [13] = assay: Induction of apoptosis in human HeLa cells assessed as early apoptotic cells at 0.5 uM after 72 hrs by Annexin V-FITC/propidium iodide staining-based flow cytometric analysis (reference value: […]); format: functional
HeLa [14] = assay: Induction of apoptosis in human HeLa cells assessed as late apoptotic cells at 1 uM after 72 hrs by Annexin V-FITC/propidium iodide staining-based flow cytometric analysis (reference value: 3.3%); format: functional
HeLa [15] = assay: Induction of apoptosis in human HeLa cells assessed as late apoptotic cells at 0.5 uM after 72 hrs by Annexin V-FITC/propidium iodide staining-based flow cytometric analysis (reference value: 3.3%); format: functional
HeLa [16] = assay: Induction of apoptosis in human HeLa cells assessed as early apoptotic cells at 1 uM after 72 hrs by Annexin V-FITC/propidium iodide staining-based flow cytometric analysis (reference value: […]); format: functional
MDA-MB-231 [17] = assay: Inhibition of colony formation of human MDA-MB-231 cells at 800 nM incubated for 48 hrs followed by subsequent incubation for 7 to 10 days in fresh medium by gentian violet staining-based colony formation assay; format: functional, cell-based
How it was run: (§5)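 MDA-MB-231 or A2780 cells seeded at 1000 per well and grown 48 h at 37 °C, 5% CO₂. Then exposed to compound or DMSO for 48 h, medium replaced, and grown a further 7-10 days. Colonies fixed with methanol for 20 min and stained with gentian violet for 30 min. Three independent runs.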

HeLa [18] = assay: Induction of apoptosis in human HeLa cells assessed as viable cells at 0.5 uM after 72 hrs by Annexin V-FITC/propidium iodide staining-based flow cytometric analysis (reference value: 87.6%); format: functional; conditions: read-out: Activity
HeLa [19] = assay: Cell cycle arrest in human HeLa cells assessed as accumulation of cells at G2/M phase after 24 hrs by propidium iodide staining-based flow cytometric analysis; format: functional; how it was run: as §2
A2780 [20] = assay: Antitumor activity against human A2780 cells xenografted in Balb/c nude mouse assessed as tumor growth inhibition at 20 mg/kg, ip administered every other day relative to control; format: functional; conditions: read-out: TGI
HeLa [21] = assay: Induction of apoptosis in human HeLa cells assessed as increase in p53 protein levels after 24 hrs Western blot analysis
HUVEC [22] = assay: Antiangiogenic activity against HUVEC assessed as capillary like tube formation at 1 uM after 12 hrs by matrigel-based microscopic analysis; format: functional, cell-based; conditions: Homo sapiens
How it was run: (§6)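 Matrigel pre-set in wells for 2 h at 37 °C, 5% CO₂. HUVECs (10⁴ per well) seeded in medium with compound or DMSO. Incubated 6-12 h, then capillary-like tube networks photographed under a microscope.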

A2780 [23] = assay: Antiproliferative activity against human A2780 cells by MTT assay; format: functional, cell-based; how it was run: as §3
HUVEC [24] = assay: Antiangiogenic activity against HUVEC assessed as capillary like tube formation at 2 uM after 6 to 12 hrs by matrigel-based microscopic analysis; format: functional, cell-based; conditions: Homo sapiens; how it was run: as §6
HeLa [25] = assay: Induction of cell cycle arrest in human HeLa cells assessed as increase in phosphorylated histone H3 levels at 1.25 to 20 uM after 24 hrs by Western blot analysis; format: functional, cell-based; how it was run: as §1
HeLa [26] = assay: Antiproliferative activity against human HeLa cells by MTT assay; format: functional, cell-based; how it was run: as §3
HeLa [27] = assay: Induction of apoptosis in human HeLa cells assessed as viable cells at 2 uM after 72 hrs by Annexin V-FITC/propidium iodide staining-based flow cytometric analysis (reference value: 87.6%); format: functional; conditions: read-out: Activity
HeLa [28] = assay: Induction of apoptosis in human HeLa cells assessed as early apoptotic cells at 2 uM after 72 hrs by Annexin V-FITC/propidium iodide staining-based flow cytometric analysis (reference value: […]); format: functional
MDA-MB-231 [29] = assay: Inhibition of colony formation of human MDA-MB-231 cells incubated for 48 hrs followed by subsequent incubation for 7 to 10 days in fresh medium by gentian violet staining-based colony formation assay; format: functional, cell-based; how it was run: as §5
HeLa [30] = assay: Induction of apoptosis in human HeLa cells assessed as necrotic cells at 1 uM after 72 hrs by Annexin V-FITC/propidium iodide staining-based flow cytometric analysis (reference value: 0.5%); format: functional
A2780 [31] = assay: Inhibition of colony formation of human A2780 cells incubated for 48 hrs followed by subsequent incubation for 7 to 10 days in fresh medium by gentian violet staining-based colony formation assay; format: functional, cell-based; how it was run: as §5
HeLa [32] = assay: Induction of apoptosis in human HeLa cells assessed as increase in cleaved PARP1 protein levels after 24 hrs Western blot analysis

For `COc1ccc(N2C(=O)N(C)C(=O)C2c2cc(OC)c(OC)c(OC)c2)cc1N` (centres undefined), the Activity (HeLa [1]) was 17.5%, the Activity (HeLa [2]) was “Active” and the Activity (HeLa [3]) was 91.4%. The Activity [4] was no more than 33%, the IC50 (HCT-116) was 265 nM and the Activity (HeLa [5]) was 0.8%. For the same molecule, the Activity (HeLa [6]) was “Dose-dependent effect”, the IC50 [7] was 16200 nM and the inhibition (Sus scrofa) was “Dose-dependent effect”. The IC50 (MDA-MB-231 [8]) was 279 nM, the Activity (Mus musculus [9]) was 21.62 g and the Activity (HeLa [10]) was 2.2%. For the same molecule, the Activity (Mus musculus [11]) was 22.05 g, the viability at 1 µM (HeLa [12]) was 43.2% and the Activity (HeLa [13]) was 25.3%. For the same molecule, the Activity (HeLa [14]) was 8.7%, the Activity (HeLa [15]) was 6.1% and the Activity (HeLa [16]) was 47.8%. For the same molecule, the inhibition (MDA-MB-231 [17]) was “Active”, the viability at 0.5 µM (HeLa [18]) was 67.8% and the Activity (HeLa [19]) was “Dose-dependent effect”. For the same molecule, the inhibition in vivo at 20 mg/kg (A2780 [20]) was 46.9%, the Activity (HeLa [21]) was “Dose-dependent effect” and the Activity (HUVEC [22]) was “Active”. For the same molecule, the IC50 (A2780 [23]) was 186 nM, the Activity (HUVEC [24]) was “Active” and the Activity (HeLa [25]) was “Active”. It also gave an IC50 (HeLa [26]) of 251 nM, a viability at 2 µM (HeLa [27]) of 27.3% and an Activity (HeLa [28]) of 53%. The inhibition (MDA-MB-231 [29]) was “Dose-dependent effect”, the Activity (HeLa [30]) was 0.3% and the inhibition (A2780 [31]) was “Dose-dependent effect”. For the same molecule, the Activity (HeLa [32]) was “Dose-dependent effect”.
